The source made the active and inactive calls. No cut-off for these calls is given here.
What was measured:
[1] = Drug uptake in tumor of BALB/c mouse xenografted with […] cells at 0.25 umol/kg, iv measured at 24 hrs by fluorescence imaging; type: ADME, organism-based, Neoplasm; details: in vivo, dose 0.25 µmol/kg
Summary of the method: (§1)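 Subcutaneous Colon 26 tumors (~50 mm3) on the shoulder of BALB/c mice, 3 mice/group. Photosensitizer 0.25 μmol/kg iv in 1% Tween 80/D5W. Under isoflurane, Maestro spectral imaging used the Deep Red filter set (Ex 671–705 nm, Em 750 nm long-pass, 2 s exposure). Images taken at 4, 8, 12, 24 and 48 h; unmixed tumor signal quantified.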

Colon 26 [2] = assay: (§2) Photodynamic therapy against […] cells xenografted in BALB/c mouse assessed as reduction tumor volumes by measuring tumor cure response at 0.25 umol/kg, iv exposed to laser light at 787 nm at a dose of 135 J/cm2 and 35 mW/cm2 after 24 hrs post dose measured at day 60 post dose; type: functional; details: dose 0.25 µmol/kg, time 60.0 day
Colon 26 [3] = assay: Photodynamic therapy against […] cells assessed as reduction in cell viability at 0.025 uM incubated for 24 hrs followed by exposure to light at 787 nm in the range of 0-1.0 J/cm2 irradiation by MTT assay; type: functional, cell-based
Summary of the method: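 Murine Colon 26 cells (3600/well) exposed to 0.025 μM photosensitizer for 24 h. Irradiated at 787 nm from a tunable dye laser, 0–1.0 J/cm2 at 3.2 mW/cm2. MTT added 48 h after light. Blank-subtracted OD divided by untreated OD for each light dose gave percent survival. Single experiment in triplicate.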

[4] = Drug uptake in tumor of BALB/c mouse xenografted with […] cells at 1 umol/kg, iv measured after 24 to 48 hrs using 14C-labeled cpd by scintillation counting method; type: ADME, organism-based, Neoplasm; details: in vivo, time 24-48 hrs, dose 1 µmol/kg
Summary of the method: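 Colon 26 tumor-bearing BALB/c mice (~50 mm3) received 14C-labeled compound 1.0 μmol/kg iv (0.1 μCi/mouse), 3 mice/time point. Mice euthanized at 24, 48 and 72 h; tumor and muscle removed, weighed and solubilized overnight at 50 °C. Radioactivity counted; results given as mean cpm/g tissue ± SD.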

Colon 26 (mouse) = assay: Drug uptake in tumor of BALB/c mouse xenografted with mouse Colon 26 cells at 0.25 umol/kg, iv measured after 24 hrs followed by exposure to 787 nm light and stoppage of irradiation at regular intervals up to 30 mins by fluorescence imaging based IVIS spectrum-CT method; details: in vivo, at 0.25 µmol/kg
[5] = Photosensitizing activity in mouse Colon 26 cells assessed as induction of STAT3 cross-linking at 125 nM incubated for 24 hrs followed exposure to irradiation at 797 nm light (3 J/cm2) by Western blotting analysis
[6] = Skin phototoxicity in BALB/c mouse assessed as foot response at 0.25 umol/kg, iv after 24 to 96 hrs post dose followed by mouse restrainment and one hind foot illumination with solar light for 30 mins; type: organism-based, BALB/c m; details: in vivo, 0.5 h, time 24-96 hrs, dose 0.25 µmol/kg
Summary of the method: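 Non-tumor BALB/c mice given photosensitizer 0.25 μmol/kg iv. At 24, 48, 72 or 96 h (3 mice/group), one hind foot was illuminated for 30 min; the other foot served as control. Edema, erythema, epilation and desquamation scored 0 (normal) to 3 (loss of foot), followed for 4 more days.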

[7] = Photosensitizing activity in mouse Colon 26 cells assessed as induction of STAT3 cross-linking at 15 nM incubated for 24 hrs followed exposure to irradiation at 797 nm light (3 J/cm2) by Western blotting analysis
[8] = Stability in mouse Colon 26 cells culture media assessed as hydrolysis of methyl ester to carboxylic acid incubated for 24 hrs by TLC analysis; details: colon 26, 24 h
[9] = Photosensitizing activity in mouse Colon 26 cells assessed as induction of STAT3 cross-linking at 250 nM incubated for 24 hrs followed exposure to irradiation at 797 nm light (3 J/cm2) by Western blotting analysis
[10] = Drug uptake in tumor of BALB/c mouse xenografted with mouse 4T1 cells at 0.25 umol/kg, iv measured after 24 hrs by fluorescence imaging based IVIS spectrum-CT method; type: ADME, organism-based, BALB/c m, Neoplasm; details: in vivo, dose 0.25 µmol/kg
Summary of the method: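 BALB/c mice (3/group) were given 4T1-luc cells iv to seed lung tumors, and bioluminescence was imaged at day 9. Photosensitizer 0.25 μmol/kg iv, then fluorescence imaging at 24 h on IVIS Spectrum-CT (Ex 785 nm, Em >830 nm). The fluorescence image was merged with bioluminescence.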

[11] = Drug uptake in tumor of BALB/c mouse xenografted with […] cells at 0.25 umol/kg, iv measured after 24 by fluorescence imaging; type: ADME, organism-based, Neoplasm; details: in vivo, 24 h, dose 0.25 µmol/kg; summary of the method: as §1
Mus musculus = assay: Photosensitizing activity in BALB/c mouse implanted with mouse Colon 26 cells assessed as induction of STAT3 cross-linking at 0.47 umol/kg, iv for 24 hrs followed by exposure to laser light at 787 nm by Western blotting analysis; details: BALB/c m, dose 0.47 µmol/kg
[12] = as §2; type: functional; design: scale not given: the % may be the effect or the level left; details: dose 0.25 µmol/kg; time 60 day
Colon 26 [13] = assay: Photodynamic therapy against […] cells assessed as reduction in cell viability at 0.1 to 0.4 uM incubated for 24 hrs followed by exposure to 0.25J/cm2 irradiation by MTT assay; type: functional, cell-based; details: dose 0.1-0.4 µM
Summary of the method: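 Murine Colon 26 cells (3600/well) exposed to a range of photosensitizer concentrations for 24 h, then irradiated at 787 nm, 0.25 J/cm2 (3.2 mW/cm2). MTT readout 48 h after light. Percent survival taken relative to untreated cells after blank subtraction. Experiments done in triplicate.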

[14] = Photosensitizing activity in mouse Colon 26 cells assessed as induction of STAT3 cross-linking at 60 nM incubated for 24 hrs followed exposure to irradiation at 797 nm light (3 J/cm2) by Western blotting analysis
Colon 26 [15] = assay: Photodynamic therapy against […] cells xenografted in BALB/c mouse assessed as reduction tumor volumes by measuring tumor response at 0.25 umol/kg, iv exposed to laser light at 787 nm at a dose of 135 J/cm2 and 35 mW/cm2 after 48 hrs post dose measured at day 60 post dose; type: functional, organism-based; details: dose 0.25 µmol/kg, time 60.0 day
[16] = Photosensitizing activity in mouse Colon 26 cells assessed as induction of STAT3 cross-linking at 30 nM incubated for 24 hrs followed exposure to irradiation at 797 nm light (3 J/cm2) by Western blotting analysis
Colon 26 [17] = assay: Photodynamic therapy against […] cells xenografted in BALB/c mouse assessed as reduction tumor volumes by measuring tumor response at 0.25 umol/kg, iv exposed to laser light at 787 nm at a dose of 135 J/cm2 and 35 mW/cm2 after 12 hrs post dose measured at day 60 post dose; type: functional, organism-based; details: dose 0.25 µmol/kg, time 60.0 day
[18] = Drug uptake in tumor of BALB/c mouse xenografted with […] cells at 0.25 umol/kg, iv measured after 4 hrs by fluorescence imaging; type: ADME, organism-based, Neoplasm; details: in vivo, dose 0.25 µmol/kg; summary of the method: as §1

Row | Structure (SMILES) | Drug uptake [1] | Activity (Colon 26 [2]) | Activity (Colon 26 [3]) | Activity [5] [%] | Activity [7] [%] | Activity [9] [%] | Activity (Mus musculus) | Activity (Colon 26 [13]) | Activity [14] [%] | Activity (Colon 26 [15]) | Activity [16] [%] | further results
1 | CCCCO[C@H](C)c1c(C)c2cc3nc(c4c5[nH]c(cc6nc(cc1[nH]2)[C@H](C)[C@H]6CC)c(C)c5C(=O)N(CCCC)C4=O)[C@@H](CCC(=O)OC)[C@@H]3C | Active | Active | Active | – | – | – | – | – | – | – | – | –
2 | CCCCN1C(=O)c2c3nc(cc4[nH]c(cc5nc(cc6[nH]c2c(c6C)C1=O)[C@H](CC)[C@H]5C)c(C(C)O[14CH2]CCC)c4C)[C@@H](C)[C@@H]3CCC(=O)OC (some centres not stated) | – | – | – | – | – | – | – | – | – | – | – | Drug uptake [4]: Active
3 | CCCCO[C@@H](C)c1c(C)c2cc3nc(c4c5[nH]c(cc6nc(cc1[nH]2)[C@H](C)[C@H]6CC)c(C)c5C(=O)N(CCCC)C4=O)[C@@H](CCC(=O)OC)[C@@H]3C | Active | Active | Active | – | – | – | – | – | – | – | – | –
4 | CCCCOC(C)c1c(C)c2cc3nc(c4c5[nH]c(cc6nc(cc1[nH]2)[C@H](C)[C@H]6CC)c(C)c5C(=O)N(CCCC)C4=O)[C@@H](CCC(=O)OC)[C@@H]3C (some centres not stated) | Active | – | – | 1.5 | 0.1 | 2.4 | Active | Active | 0.5 | inactive | 0.2 | Drug uptake (Colon 26 (mouse)): 40%; Activity [6]: Non-Toxic; Stabilty [8]: Stable; Drug uptake [10]: Active; Drug uptake [11]: Not Active; Activity [12]: 80%
5 | CCCCOC(C)c1c(C)c2cc3nc(c4c5[nH]c(cc6nc(cc1[nH]2)[C@H](C)[C@H]6CC)c(C)c5C(=O)N(CCCC)C4=O)[C@@H](CCC(=O)O)[C@@H]3C (some centres not stated) | – | – | – | 9 | 0.3 | 15 | Active | Active | 5.8 | inactive | 1.2 | Activity (Colon 26 [17]): inactive; Drug uptake [18]: Active

From ChEMBL document CHEMBL4680088, “Highly Effective Dual-Function Near-Infrared (NIR) Photosensitizer for Fluorescence Imaging and Photodynamic Therapy (PDT) of Cancer” (J Med Chem, 2016)
